Measurements of several laboratories.
Lines come from different studies, so protocols differ. ≈ marks a conversion by molar mass, not a printed value.

| Compound | tested on | test | setting | quantity | value |
| --- | --- | --- | --- | --- | --- |
| CCCCOc1cccc(-c2cnc3c(n2)CCCC3)c1 | Haemonchus contortus | parasite motility | 72 h, larva | IC50 | 17.7 µM |
| C[C@@H](Oc1cc(-c2cnn(C3CCNCC3)c2)cnc1N)c1c(Cl)ccc(F)c1Cl | NCI-H2228 | cell growth or viability, MTT | 5 µg/mL, 72 h | inhibition | 85.2% |
| Cc1ccc(C(CS(=O)(=O)c2ccccc2)=NNC2=NC(=O)C(=NNc3ccccc3)S2)cc1 | SK-MEL-23 | cell growth or viability, MTT | 6.3 µM, 48 h | viability | 36.3% |
| CCCCCc1ccc(-c2cnc3c(n2)CCCC3)cc1 | Haemonchus contortus | parasite motility | 72 h, larva | IC50 | 14.4 µM |
| O=C(Nc1ccccc1-c1ccc(F)c(F)c1)c1nccnc1C(F)(F)F | Penicillium digitatum | microbial growth |  | EC50 | > 100 µg/mL |
| Cc1ncc([N+](=O)[O-])n1CCO | Eggerthella lenta | microbial growth, agar dilution | 48 h | MIC | 0.5 µg/mL (≈ 2.92 µM) |
| Cc1cc(Nc2ncc(Cl)c(Nc3ccccc3S(=O)(=O)C(C)C)n2)c(OC(C)C)cc1C1CCNCC1 | NCI-H2228 | cell growth or viability, MTT | 0.2 µg/mL, 72 h | inhibition | 70.9% |
| NC(=S)NN=C(CS(=O)(=O)c1ccccc1)c1ccc(F)cc1 | SK-MEL-23 | cell growth or viability, MTT | 6.3 µM, 48 h | viability | 53.8% |
| CCCCc1cccc(-c2cnc3c(n2)CCCC3)c1 | Haemonchus contortus | parasite motility | 24 h, larva | IC50 | 32.4 µM |
| c1cc2cc(CNCC3(N4CCCC4)COC3)ccc2[nH]1 | A 172 | cell growth or viability | 30 µM, 48 h | viability | 97.6% |
| Cc1ccc(C(CS(=O)(=O)c2ccccc2)=NNc2nc(-c3ccc(OCCCCOc4ccc(-c5csc(NN=C(CS(=O)(=O)c6ccccc6)c6ccc(C)cc6)n5)cc4)cc3)cs2)cc1 | SK-MEL-23 | cell growth or viability, MTT | 100 µM, 48 h | viability | 37.2% |
| CCCCOc1ccc(-c2cnc3c(n2)CCCC3)cc1 | Haemonchus contortus | parasite motility | 72 h, larva | IC50 | 6.9 µM |
| O=c1[nH]c(NCc2ccc(Cl)c(Cl)c2)nc2ncn(CCCCCN3CCOCC3)c12 | Eggerthella lenta | microbial growth, agar dilution | 48 h | MIC | > 32 µg/mL |
| Cc1ccc(C(CS(=O)(=O)c2ccccc2)=NN=C2N=C(c3ccc(Br)cc3)CS2)cc1 | SK-MEL-23 | cell growth or viability, MTT | 25 µM, 48 h | viability | 54.9% |
